What was measured:
Mus musculus [1] = assay: Toxicity in collagen-induced B10.RIII mouse arthritis model assessed as change in insulin level at 30 mg/kg, po qd for 35 days relative to 1% methylcellulose-treated control; type: organism-based; design: dose 30 mg/kg, route oral; details: in vivo, 840 h
Procedure, shortened: (§1)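 Female B10.RIII mice were immunized at 12–15 weeks with porcine type II collagen emulsified in complete Freund's adjuvant (100 μg intradermal, tail base). Animals were enrolled at first arthritis signs, 10 per group, and dosed orally once daily for five weeks in 1% methylcellulose. Paws were scored 1–4 each (max 16), with AUC taken. Serum was collected at day 35. Femur cortical thickness was measured by microCT in non-immunized, age-matched mice given the same dosing.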

Mus musculus [2] = assay: Toxicity in collagen-induced B10.RIII mouse arthritis model assessed as change in body fat at 3 mg/kg, po qd for 35 days relative to 1% methylcellulose-treated control; type: organism-based; design: dose 3 mg/kg, route oral; details: in vivo, 840 h; procedure, shortened: as §1
Mus musculus [3] = assay: Toxicity in collagen-induced B10.RIII mouse arthritis model assessed as change in free fatty acid level at 3 mg/kg, po qd for 35 days relative to 1% methylcellulose-treated control; type: organism-based; design: dose 3 mg/kg, route oral; details: in vivo, 840 h; procedure, shortened: as §1
Mus musculus [4] = assay: Toxicity in collagen-induced B10.RIII mouse arthritis model assessed as change in femur cortical thickness at 3 mg/kg, po qd for 35 days relative to 30% cremophor-treated control; type: organism-based; design: dose 3 mg/kg, route oral; details: in vivo, 840 h
Procedure, shortened: (§2)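 Female B10.RIII mice were immunized with porcine type II collagen in complete Freund's adjuvant, enrolled at arthritis onset (10/group), and dosed orally once daily for five weeks in 30% cremophor vehicle. Four paws were scored 1–4 (max 16), as AUC. Serum biomarkers were taken at day 35. Femur cortical thickness was measured by microCT in non-immunized, age-matched mice dosed identically.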

Mus musculus [5] = assay: Toxicity in collagen-induced B10.RIII mouse arthritis model assessed as change in AUC at 3 mg/kg, po qd for 35 days relative to 1% methylcellulose-treated control; type: organism-based; design: dose 3 mg/kg, route oral; details: in vivo, 840 h; procedure, shortened: as §1
Mus musculus [6] = assay: Toxicity in collagen-induced B10.RIII mouse arthritis model assessed as change in femur cortical thickness at 30 mg/kg, po qd for 35 days relative to 30% cremophor-treated control; type: organism-based; design: dose 30 mg/kg, route oral; details: in vivo, 840 h; procedure, shortened: as §2
Mus musculus [7] = assay: Toxicity in collagen-induced B10.RIII mouse arthritis model assessed as change in AUC at 3 mg/kg, po qd for 35 days relative to 30% cremophor-treated control; type: organism-based; design: dose 3 mg/kg, route oral; details: in vivo, 840 h; procedure, shortened: as §2
Mus musculus [8] = assay: Toxicity in collagen-induced B10.RIII mouse arthritis model assessed as change in body fat at 30 mg/kg, po qd for 35 days relative to 1% methylcellulose-treated control; type: organism-based; design: dose 30 mg/kg, route oral; details: in vivo, 840 h; procedure, shortened: as §1
Mus musculus [9] = assay: Toxicity in collagen-induced B10.RIII mouse arthritis model assessed as change in free fatty acid level at 3 mg/kg, po qd for 35 days relative to 30% cremophor-treated control; type: organism-based; design: dose 3 mg/kg, route oral; details: in vivo, 840 h; procedure, shortened: as §2
Mus musculus [10] = assay: Toxicity in collagen-induced B10.RIII mouse arthritis model assessed as change in triglyceride level at 3 mg/kg, po qd for 35 days relative to 1% methylcellulose-treated control; type: organism-based; design: dose 3 mg/kg, route oral; details: in vivo, 840 h; procedure, shortened: as §1
Mus musculus [11] = assay: Toxicity in collagen-induced B10.RIII mouse arthritis model assessed as change in body fat at 30 mg/kg, po qd for 35 days relative to 30% cremophor-treated control; type: organism-based; design: dose 30 mg/kg, route oral; details: in vivo, 840 h; procedure, shortened: as §2
Mus musculus [12] = assay: Toxicity in collagen-induced B10.RIII mouse arthritis model assessed as change in insulin level at 3 mg/kg, po qd for 35 days relative to 30% cremophor-treated control; type: organism-based; design: dose 3 mg/kg, route oral; details: in vivo, 840 h; procedure, shortened: as §2
Mus musculus [13] = assay: Toxicity in collagen-induced B10.RIII mouse arthritis model assessed as change in free fatty acid level at 30 mg/kg, po qd for 35 days relative to 1% methylcellulose-treated control; type: organism-based; design: dose 30 mg/kg, route oral; details: in vivo, 840 h; procedure, shortened: as §1
Mus musculus [14] = assay: Toxicity in collagen-induced B10.RIII mouse arthritis model assessed as change in insulin level at 3 mg/kg, po qd for 35 days relative to 1% methylcellulose-treated control; type: organism-based; design: dose 3 mg/kg, route oral; details: in vivo, 840 h; procedure, shortened: as §1
Mus musculus [15] = assay: Toxicity in collagen-induced B10.RIII mouse arthritis model assessed as change in femur cortical thickness at 3 mg/kg, po qd for 35 days relative to 1% methylcellulose-treated control; type: organism-based; design: dose 3 mg/kg, route oral; details: in vivo, 840 h; procedure, shortened: as §1
Mus musculus [16] = assay: Toxicity in collagen-induced B10.RIII mouse arthritis model assessed as change in body fat at 3 mg/kg, po qd for 35 days relative to 30% cremophor-treated control; type: organism-based; design: dose 3 mg/kg, route oral; details: in vivo, 840 h; procedure, shortened: as §2
Mus musculus [17] = assay: Toxicity in collagen-induced B10.RIII mouse arthritis model assessed as change in free fatty acid level at 30 mg/kg, po qd for 35 days relative to 30% cremophor-treated control; type: organism-based; design: dose 30 mg/kg, route oral; details: in vivo, 840 h; procedure, shortened: as §2
Mus musculus [18] = assay: Toxicity in collagen-induced B10.RIII mouse arthritis model assessed as change in AUC at 30 mg/kg, po qd for 35 days relative to 30% cremophor-treated control; type: organism-based; design: dose 30 mg/kg, route oral; details: in vivo, 840 h; procedure, shortened: as §2
Mus musculus [19] = assay: Toxicity in collagen-induced B10.RIII mouse arthritis model assessed as change in triglyceride level at 30 mg/kg, po qd for 35 days relative to 1% methylcellulose-treated control; type: organism-based; design: dose 30 mg/kg, route oral; details: in vivo, 840 h; procedure, shortened: as §1
Mus musculus [20] = assay: Toxicity in collagen-induced B10.RIII mouse arthritis model assessed as change in femur cortical thickness at 30 mg/kg, po qd for 35 days relative to 1% methylcellulose-treated control; type: organism-based; design: dose 30 mg/kg, route oral; details: in vivo, 840 h; procedure, shortened: as §1
Mus musculus [21] = assay: Toxicity in collagen-induced B10.RIII mouse arthritis model assessed as change in AUC at 30 mg/kg, po qd for 35 days relative to 1% methylcellulose-treated control; type: organism-based; design: dose 30 mg/kg, route oral; details: in vivo, 840 h; procedure, shortened: as §1
Mus musculus [22] = assay: Toxicity in collagen-induced B10.RIII mouse arthritis model assessed as change in insulin level at 30 mg/kg, po qd for 35 days relative to 30% cremophor-treated control; type: organism-based; design: dose 30 mg/kg, route oral; details: in vivo, 840 h; procedure, shortened: as §2
[23] = biological target: T1, Glucocorticoid receptor (Homo sapiens) (UniProt P04150); assay: Agonist activity at glucocorticoid receptor in human […] cells assessed as suppression of vitamin D-induced osteocalcin production at 2 uM after 48 hrs by Gla-type osteocalcin ELISA relative to dexomethasone; type: cell-based
T1 sequence (whole entry): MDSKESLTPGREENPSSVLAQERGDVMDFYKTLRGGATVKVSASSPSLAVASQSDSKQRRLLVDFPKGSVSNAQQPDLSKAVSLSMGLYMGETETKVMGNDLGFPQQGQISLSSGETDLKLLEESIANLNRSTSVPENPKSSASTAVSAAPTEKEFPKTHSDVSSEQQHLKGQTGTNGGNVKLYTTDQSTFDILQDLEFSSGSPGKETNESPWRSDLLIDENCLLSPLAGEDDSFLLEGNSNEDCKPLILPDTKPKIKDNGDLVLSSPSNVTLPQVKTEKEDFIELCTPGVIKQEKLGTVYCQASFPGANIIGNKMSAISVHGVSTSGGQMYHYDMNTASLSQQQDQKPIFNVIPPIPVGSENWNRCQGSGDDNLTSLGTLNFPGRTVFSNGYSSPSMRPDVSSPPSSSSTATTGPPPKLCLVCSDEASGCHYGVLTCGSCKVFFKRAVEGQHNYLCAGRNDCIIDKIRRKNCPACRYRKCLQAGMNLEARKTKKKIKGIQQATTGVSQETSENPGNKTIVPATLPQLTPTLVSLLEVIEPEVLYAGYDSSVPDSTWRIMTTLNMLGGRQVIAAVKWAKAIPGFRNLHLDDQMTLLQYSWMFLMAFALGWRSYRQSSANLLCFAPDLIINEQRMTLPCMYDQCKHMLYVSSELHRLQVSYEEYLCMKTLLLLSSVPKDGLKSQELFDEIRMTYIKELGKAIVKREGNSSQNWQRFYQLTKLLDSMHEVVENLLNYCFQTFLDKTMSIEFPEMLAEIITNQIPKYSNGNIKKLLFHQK
Procedure, shortened: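 MG-63 human osteosarcoma cells plated at 20000/well in DMEM/F-12 with 1% charcoal-filtered FBS and 10 μg/mL vitamin C. Medium refreshed next day, then vitamin D (10 nM final) added with compound (2 × 10−6 to 10−10 M), duplicates. Incubated 48 h at 37 °C; supernatant osteocalcin measured by Gla-type ELISA. Vitamin D-only wells = 100%. Max efficacy at 2 μM is relative to dexamethasone (100%).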

Emax [23]: 78%
Compound: C[C@]12C=CC(=O)C=C1CC[C@@H]1[C@@H]2[C@@H](O)C[C@@]2(C)[C@H]1CC[C@]2(O)C(=O)CO [PREDNISOLONE]
Activity (Mus musculus [1]): 103%
Activity (Mus musculus [2]): 48%
Activity (Mus musculus [3]): 39%
Activity (Mus musculus [4]): -13%
Activity (Mus musculus [5]): -43%
Activity (Mus musculus [6]): -22%
Activity (Mus musculus [7]): -55%
Activity (Mus musculus [8]): 68%
Activity (Mus musculus [9]): 30%
Activity (Mus musculus [10]): 21%
Activity (Mus musculus [11]): 71%
Activity (Mus musculus [12]): 36%
Activity (Mus musculus [13]): 44%
Activity (Mus musculus [14]): 62%
Activity (Mus musculus [15]): -9%
Activity (Mus musculus [16]): 30%
Activity (Mus musculus [17]): 54%
Activity (Mus musculus [18]): -90%
Activity (Mus musculus [19]): 226%
Activity (Mus musculus [20]): -18%
Activity (Mus musculus [21]): -78%
Activity (Mus musculus [22]): 703%
